Published values gathered from unrelated publications.
Compare with care: the assays were run in different laboratories. In brackets after ≈: the same amount, converted by molar mass.
Organism: Staphylococcus epidermidis
Read-out: microbial growth

| Structure (SMILES) | technique | strain | notes | quantity | value |
| --- | --- | --- | --- | --- | --- |
| CNC(C)C1CCC(N)C(OC2C(N)CC(N)C(OC3OCC(C)(O)C(NC)C3O)C2O)O1 (stereo not shown) | broth dilution |  |  | MIC | 1 µg/mL (≈ 2.09 µM) |
| C=C[C@]1(C)C[C@@H](OC(=O)CS[C@@H]2C[C@H]3CC[C@@H](C2)N3C)[C@]2(C)[C@H](C)CC[C@]3(CCC(=O)[C@H]32)[C@@H](C)[C@@H]1O |  |  | clinical isolate | MIC90 | 0.0625 µg/mL (≈ 0.121 µM) |
| CCn1cc(C(=O)O)c(=O)c2cc(F)c(N3CCNCC3)cc21 |  |  | clinical isolate | MIC | 0.2 µg/mL (≈ 0.626 µM) |
| Cc1ccc2[nH]nc(-c3nnc(Nc4ccc(F)cc4Cl)s3)c2c1 |  | ATCC12228 |  | MIC | 118 µg/mL (≈ 328 µM) |
| CN[C@H](CC(C)C)C(=O)N[C@H]1C(=O)N[C@@H](CC(N)=O)C(=O)N[C@H]2C(=O)N[C@H]3C(=O)N[C@H](C(=O)N[C@H](C(=O)O)c4cc(O)cc(O)c4-c4cc3ccc4O)[C@H](O)c3ccc(c(Cl)c3)Oc3cc2cc(c3O[C@@H]2O[C@H](CO)[C@@H](O)[C@H](O)[C@H]2O[C@H]2C[C@](C)(N)[C@H](O)[C@H](C)O2)Oc2ccc(cc2Cl)[C@H]1O | broth dilution |  | clinical isolate | MIC50 | 1 µg/mL |
| Cc1ccc2[nH]nc(-c3nnc(Nc4ccc(Cl)c(Cl)c4)s3)c2c1 |  | ATCC12228 |  | MIC | 187 µg/mL (≈ 498 µM) |
| CC[C@H]1OC(=O)[C@H](C)[C@@H](O[C@H]2C[C@@](C)(OC)[C@@H](O)[C@H](C)O2)[C@H](C)[C@@H](O[C@@H]2O[C@H](C)C[C@H](N(C)C)[C@H]2O)[C@](C)(O)C[C@@H](C)/C(=N\OCOCCOC)[C@H](C)[C@@H](O)[C@]1(C)O |  | MRSE | clinical isolate | MIC90 | > 128 µg/mL |
| Cc1c2c(nn1C)CSCc1cc(n(C)n1)CSc1cc(c3ccccc3c1)OCCCc1c(C(=O)O)n(C)c3c-2c(Cl)ccc13 | broth dilution |  | clinical isolate | MIC50 | 12.5 µM |
| Cc1ccc2[nH]nc(-c3nnc(Nc4ccc(C)c(C)c4)s3)c2c1 |  | ATCC12228 |  | MIC | 172 µg/mL (≈ 512 µM) |
| CN[C@H](CC(C)C)C(=O)N[C@H]1C(=O)N[C@@H](CC(N)=O)C(=O)N[C@H]2C(=O)N[C@H]3C(=O)N[C@H](C(=O)N[C@H](C(=O)O)c4cc(O)cc(O)c4-c4cc3ccc4O)[C@H](O)c3ccc(c(Cl)c3)Oc3cc2cc(c3O[C@@H]2O[C@H](CO)[C@@H](O)[C@H](O)[C@H]2O[C@H]2C[C@](C)(N)[C@H](O)[C@H](C)O2)Oc2ccc(cc2Cl)[C@H]1O |  |  | clinical isolate | MIC | 0.78 µg/mL (≈ 0.538 µM) |
